Laboratory results reported in ChEMBL document CHEMBL1158557, “In vitro TRPV1 activity of piperine derived amides” (Bioorg Med Chem, 2010).
The source made the active and inactive calls. The rule behind the calls is not given here.

Tests used:
[1] = target: T1, Transient receptor potential cation channel subfamily V member 1 (Homo sapiens, UniProt Q8NER1); assay: Antagonist activity at human TRPV1 expressed in tetracycline-stimulated HEK293 cells assessed as inhibition of capsaicin-induced intracellular calcium levels by fluorimetric assay relative to control; assay type: functional, cell-based
T1 sequence (Q8NER1 whole entry): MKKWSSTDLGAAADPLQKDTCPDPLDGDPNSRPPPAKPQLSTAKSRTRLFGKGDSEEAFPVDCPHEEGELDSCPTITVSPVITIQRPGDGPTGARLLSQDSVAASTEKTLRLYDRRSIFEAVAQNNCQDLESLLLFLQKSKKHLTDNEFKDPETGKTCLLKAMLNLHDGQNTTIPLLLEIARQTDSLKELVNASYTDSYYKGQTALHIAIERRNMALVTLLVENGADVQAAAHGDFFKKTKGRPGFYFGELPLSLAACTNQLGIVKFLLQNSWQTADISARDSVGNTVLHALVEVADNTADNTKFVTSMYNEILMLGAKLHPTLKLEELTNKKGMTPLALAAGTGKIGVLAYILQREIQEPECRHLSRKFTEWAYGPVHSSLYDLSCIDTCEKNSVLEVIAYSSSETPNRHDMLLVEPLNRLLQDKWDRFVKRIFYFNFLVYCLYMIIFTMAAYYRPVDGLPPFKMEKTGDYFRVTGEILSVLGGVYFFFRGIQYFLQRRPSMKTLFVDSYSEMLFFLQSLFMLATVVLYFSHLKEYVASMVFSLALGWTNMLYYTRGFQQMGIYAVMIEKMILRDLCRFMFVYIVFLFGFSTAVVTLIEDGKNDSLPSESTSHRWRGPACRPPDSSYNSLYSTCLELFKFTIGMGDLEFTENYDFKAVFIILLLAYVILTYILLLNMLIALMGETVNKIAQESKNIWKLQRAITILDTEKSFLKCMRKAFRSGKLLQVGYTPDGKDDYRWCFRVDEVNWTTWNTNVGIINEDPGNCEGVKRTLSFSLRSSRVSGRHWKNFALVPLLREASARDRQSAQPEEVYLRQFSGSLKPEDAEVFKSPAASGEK

[2] = target: T1, Transient receptor potential cation channel subfamily V member 1; assay: Antagonist activity at human TRPV1 expressed in tetracycline-stimulated HEK293 cells assessed as inhibition of capsaicin-induced intracellular calcium levels by fluorimetric assay; assay type: functional, cell-based
[3] = target: T1, Transient receptor potential cation channel subfamily V member 1; assay: Agonist activity at human TRPV1 expressed in HEK293 cells assessed as increase in intracellular calcium levels by fluorimetric assay without tetracycline-stimulation; assay type: functional, cell-based
Outline: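 Non-induced HEK T-REx hTRPV1 cells (no tetracycline) loaded with Fluo-4/AM 1 µM plus probenecid 2 mM for 1 h at 37 °C, then equilibrated 30 min in HEPES buffer pH 7.4. Compounds at 100 µM (10 µM where solubility poor), DMSO ≤0.1%. Fluorescence read at 488/520 nm, 22–24 °C, triplicate wells. Response given as % of 1 µM ionomycin; n = 4–6.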

[4] = target: T1, Transient receptor potential cation channel subfamily V member 1; assay: Agonist activity at human TRPV1 expressed in tetracycline-stimulated HEK293 cells assessed as increase in intracellular calcium levels by fluorimetric assay relative to control; assay type: functional, cell-based
Outline: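 Tetracycline induction (0.1 µg/mL, 16–24 h) of HEK T-REx hTRPV1 cells, then Fluo-4/AM loading (1 µM, with probenecid 2 mM, 1 h, 37 °C) and a 30 min rest in HEPES buffer pH 7.4. Screening at 100 µM, then full concentration–response for compounds above 50%. Ex 488/em 520 nm, 22–24 °C, triplicate wells.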

[5] = target: T1, Transient receptor potential cation channel subfamily V member 1; assay: Agonist activity at human TRPV1 expressed in tetracycline-stimulated HEK293 cells assessed as increase in intracellular calcium levels by fluorimetric assay; assay type: functional, cell-based
[6] = target: T1, Transient receptor potential cation channel subfamily V member 1; assay: Displacement of [3H]resiniferatoxin from human TRPV1

O=C(/C=C/C=C/c1ccc2c(c1)OCO2)Nc1ccc(Cl)cc1
Emax [1]: 94% | EC50 [2]: 10 nM

COc1cc(/C=C/C(=O)N2CCCCC2)ccc1O
Emax [1]: 93% | EC50 [2]: 2 nM

COc1cc(/C=C/C(=O)N2CCSCC2)ccc1O
Emax [1]: 93% | EC50 [2]: 2.51 nM

COc1cc(/C=C/C(=O)NCC(C)C)ccc1O
Emax [1]: 94% | EC50 [2]: 6.31 nM

COc1cc(/C=C/C(=O)N2CCOCC2)ccc1O
Emax [1]: 92% | EC50 [2]: 2.51 nM

O=C(/C=C/C=C/c1ccc2c(c1)OCO2)N1CCOCC1
Activity [3]: inactive | Emax [4]: 93% | EC50 [5]: 2510 nM

COc1cc(CNC(=O)CCCC/C=C/C(C)C)ccc1O
Emax [4]: 97%

Oc1cc2c(cc1O)CN(C(=S)NCCc1ccc(Cl)cc1)CCC2 [CAPSAZEPINE]
Emax [1]: 92% | EC50 [2]: 2510 nM

O=C(/C=C/c1ccc2c(c1)OCO2)N1CCCCC1 [ILEPCIMIDE]
Activity [3]: inactive | Emax [4]: 66% | EC50 [5]: 20000 nM

O=C(/C=C/CCc1ccc2c(c1)OCO2)N1CCCCC1 [PIPERANINE]
Activity [3]: inactive | Emax [4]: 88% | EC50 [5]: 3980 nM

O=C(/C=C/C=C/c1ccc2c(c1)OCO2)N1CCCCC1 [PIPERINE]
Activity [3]: inactive | Activity [6]: inactive | Emax [4]: 91% | EC50 [5]: 3160 nM

CC(C)CNC(=O)/C=C/C=C/c1ccc2c(c1)OCO2 [PIPERLONGUMININE]
Emax [1]: 94% | EC50 [2]: 6.31 nM

O=C(CCCCc1ccc2c(c1)OCO2)N1CCCCC1 [TETRAHYDROPIPERINE]
Activity [3]: inactive | Emax [4]: 90% | EC50 [5]: 6310 nM
